E-selectin induc – E-selectin induction on HUVECs | activation, % at 7.58 µM | actives 0.37% (n = 260,000) | HUVEC E-selectin immunofluorescence imaging; normalized: neutral wells 0, TNF-alpha wells 100;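 active = mean E-selectin-positive cell signal at least 10% of the positive control, reached in at least 60% of replicates, without over 20% cell loss; inconclusive = no rule given, readout overlaps actives, possibly toxicity-flagged; inactive = the rest, including those meeting only one limit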
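Material: HUVEC primary endothelial cells; Amount: 3,000 cells per well; Dosing: single concentration; Medium: EGM-2 growth medium on 0.1% gelatin-coated wells; Read-out basis: percent E-selectin-positive cells; Signal: immunofluorescence imaging; Control set: TNF-alpha, DMSO.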
DENV2 CPE rescue – inhibitors of DENV2 cytopathic effect; DENV2-infected cells, cytopathic effect rescue, plate reader; CPE inhibition, % at 9.99 µM; actives 1.7% (n = 350,000); in the data active = CPE inhibition above about 20%, passing the limit was not always enough; inconclusive = no clear call, values can overlap the other calls; tested in BHK-21 cells
ERAP1 inh – blocks human ERAP1 aminopeptidase activity | Q9NZ08 | recombinant ERAP1, Leu-AMC fluorescence, 60 min | actives 0.15% (n = 340,000) | AID 652197 | inhibition, % at 10.7 µM;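 active = mean replicate inhibition of at least 30%, or all replicates individually reaching that 30% level; inactive = mean below 30% and not every replicate reaching it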
PglD DTNB – blocks C. jejuni PglD acetyltransferase activity. actives 0.098% (n = 360,000). inhibition, % at 12.5 µM. purified PglD enzyme, DTNB colorimetric CoA detection; in the data active = inhibition above about 16%, passing the limit was not always enough; inconclusive = no clear call, values can overlap the other calls
SIRT5 inh – sirtuin-5 (human) deacylase inhibition; Q9NXA8; Purified SirT5, succinyl-peptide AMC, trypsin-coupled fluorescence; inhibition, % at 15 µM; actives 1.1% (n = 330,000); AID 652115; in the data active = inhibition above about 15%; inconclusive = no clear call, values can overlap the other calls
Target sequence (Q9NXA8 whole entry, looked up): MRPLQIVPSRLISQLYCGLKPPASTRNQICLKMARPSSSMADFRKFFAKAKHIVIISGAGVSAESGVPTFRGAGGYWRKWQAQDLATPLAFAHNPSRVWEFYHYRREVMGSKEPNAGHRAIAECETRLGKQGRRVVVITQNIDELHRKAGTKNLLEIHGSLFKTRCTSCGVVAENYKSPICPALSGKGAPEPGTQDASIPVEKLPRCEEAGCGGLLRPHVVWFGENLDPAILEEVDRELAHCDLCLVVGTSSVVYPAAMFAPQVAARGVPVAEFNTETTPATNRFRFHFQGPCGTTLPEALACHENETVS
Numbers stand for hits; - = inactive; ? = inconclusive; . = no result shown. Only some compounds are listed: those with a hit (about 2.5% of all), similar ones and a draw of the others.

SMILES	E-selectin induc	DENV2 CPE rescue	ERAP1 inh	PglD DTNB	SIRT5 inh
CC(=O)NC12CC3CC(C1)CC(C(=O)N(C)CC(=O)Nc1ccc(F)c(F)c1F)(C3)C2	.	?	-	-	-
CN(C)CCCNC(=O)C[C@@H]1CC[C@@H]2[C@H](COC[C@@H](O)CN2CC2CCCCC2)O1	-	-	-	.	-
O=C(C[C@H]1C[C@@H]2c3cc(NC(=O)Nc4ccc(F)cc4)ccc3O[C@@H]2[C@@H](CO)O1)NCC1CC1	-	-	.	-	.
CN(Cc1ccc2c(c1)CCCN2C)C(=O)[C@@H](Cc1ccccc1)NC(=O)[C@H]1O[C@@H](n2ccc(=O)[nH]c2=O)[C@H](O)[C@@H]1O	-	?	-	.	-
N#Cc1cccc(-c2ccc([C@H]3[C@@H](CO)N4CCCCN(S(=O)(=O)c5ccccc5)C[C@H]34)cc2)c1	-	-	-	-	17.9
CN(Cc1ccccc1)S(=O)(=O)c1cccc(C(=O)O)c1	.	-	-	.	31
O=C(Nc1ccn(CC(=O)N2CCN(c3ccccn3)CC2)c(=O)n1)OCc1ccccc1	-	119	.	-	.
Cc1ccc(S(=O)(=O)Nc2ccc3c(c2)CC(=O)N([C@@H](C)CO)C[C@H](C)[C@H](CN(C)Cc2ccncc2)O3)cc1	-	-	-	-	-
CC12N=C3SCC(=O)N3[C@H](c3ccccc3O1)[C@H]2CO[Si](C)(C)C(C)(C)C	.	-	-	-	-
C[C@@H]1CN([C@@H](C)CO)C(=O)c2cc(NS(C)(=O)=O)ccc2O[C@H]1CN(C)C(=O)Nc1ccc2c(c1)OCO2	-	-	-	-	-
Brc1ccc(-c2noc3c2-c2nc(-c4ccccc4)sc2CC3)cc1	-	128.5	.	-	.
COc1ccc(C(=O)CN2CCN(CCN3C(=O)c4cccc5cccc(c45)C3=O)CC2)cc1	.	-	-	-	-
CN(C)C(=O)C[C@H]1CC[C@H]2[C@H](COc3ccc(NC(=O)c4ccc(F)cc4)cc3C(=O)N2C)O1	-	-	-	-	-
COc1ccc(S(=O)(=O)Nc2ccc3c(c2)C(=O)N([C@@H](C)CO)C[C@H](C)[C@@H](CN(C)Cc2ccc(Oc4ccccc4)cc2)O3)cc1	-	-	-	-	24.6
C[C@@H]1CCCCO[C@H](CN(C)C(=O)NC2CCCCC2)[C@H](C)CN([C@@H](C)CO)C(=O)c2cc(NC(=O)Nc3ccc(C(F)(F)F)cc3)ccc2O1	-	64	-	-	-
Nc1nnc(SCC(=O)Nc2cccc(Cl)c2)s1	-	50	-	.	-
CC(=O)c1ccc(NC(=O)C(C)N(C)CC(=O)Nc2ccc(Cl)cc2)cc1 (stereo not drawn)	-	-	-	-	-
C[C@H](CO)N1C[C@H](C)[C@H](CN(C)C(=O)c2ccccc2)OCCCC[C@H](C)Oc2ccc(NC(=O)Nc3ccc(C(F)(F)F)cc3)cc2C1=O	-	58.5	-	-	-
C[C@@H]1CN([C@@H](C)CO)C(=O)Cc2cc(NC(=O)Nc3ccc(C(F)(F)F)cc3)ccc2O[C@H]1CN(C)Cc1ccc(Oc2ccccc2)cc1	-	-	.	-	.
O=C(NCC1CCCO1)c1ccccc1 (stereo not drawn)	.	.	.	-	.
CC1CCN(CC(C)CNC(=O)c2cc(-c3ccccn3)nc3ccccc23)CC1 (stereo not drawn)	.	-	-	-	-
COc1cccc(Nc2ccc(N3CCCCC3)cc2)c1OC	-	-	-	-	-
O=C(C=Cc1ccc(Cl)s1)c1ccc(Cl)s1	-	-	-	-	-
O=C(Nc1cccc(F)c1)Nc1ccnn1C1CCN(C(=O)c2cscn2)CC1	-	-	-	-	-
C[C@@H]1CN([C@@H](C)CO)C(=O)c2cc(NS(=O)(=O)c3ccc(F)cc3)ccc2O[C@H]1CN(C)S(=O)(=O)c1cccs1	-	46	-	-	-
O=C1CCc2cc(S(=O)(=O)NCCc3ccc(Cl)cc3)cc3c2N1CC3	-	97	-	-	-
C[C@@H]1CCCCO[C@H](CN(C)S(=O)(=O)c2ccc(F)cc2)[C@@H](C)CN([C@H](C)CO)C(=O)c2cc(NC(=O)Nc3cccc4ccccc34)ccc2O1	-	26	-	-	-
CCOC(=O)Cc1c(C)nc(N)[nH]c1=O	-	-	-	-	-

High-throughput results deposited in PubChem BioAssay by Broad Institute.
